The nature of test [1]: Cytotoxicity against human HuCCa1 cells after 48 hrs by MTT assay. Conditions: HuCC-A1, 48 h. Format: functional, cell-based. Summed up: (§1)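 Adherent cells seeded at 10,000–20,000 per well and held 24 h at 37 °C in 5% CO2. Serial dilutions of compound were then added, with etoposide and/or doxorubicin as positive controls and DMSO as negative control. After 48 h of continuous exposure, survival was read by MTT. IC50 was the concentration giving 50% growth inhibition relative to the DMSO control.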

In test [2] the test system is Vero. Description: Cytotoxicity against african green monkey Vero cells after 4 days by GFP detection method. As to conditions: Chlorocebus sabaeus, 96 h. It counts as cell-based. Summed up: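 Cells at 3.3 × 10^4 cells/mL were added to compounds prediluted in 0.5% DMSO. Plates were incubated 4 days at 37 °C in 5% CO2, and GFP fluorescence was read from the plate bottom.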

Test [3] has as its system HepG2. Description: Cytotoxicity against human HepG2 cells after 48 hrs by MTT assay. Format: functional, cell-based. Conditions: HepG2, 48 h. Summed up: as §1
The test system of test [4] is A549. Description: Cytotoxicity against human A549 cells after 48 hrs by MTT assay. It counts as functional, cell-based. As to conditions: A549, 48 h. Summed up: as §1
(Tetrazolium assays rely on reduction of a dye to a coloured formazan, in cell work by metabolically active cells.)

Test [5] is described as follows: Cytotoxicity against human MOLT3 cells after 48 hrs by XTT assay. As to conditions: MOLT-3, 48 h.
Test [6] relates to HepG2. The test is described as follows: Ratio of doxorubicin IC50 to compound IC50 for human HepG2 cells after 48 hrs by MTT assay. Format: functional.
In test [7] the test system is HepG2. The test is described as follows: Ratio of etoposide IC50 to compound IC50 for human HepG2 cells after 48 hrs by MTT assay. It counts as functional.

The results in this text go back to ChEMBL document CHEMBL3259540, “Design, synthesis and molecular docking studies of novel N-benzenesulfonyl-1,2,3,4-tetrahydroisoquinoline-based triazoles with potential anticancer activity” (Eur J Med Chem, 2014).

Regarding `O=S(=O)(c1ccc(-n2cc(CO)nn2)cc1)N1CCc2ccccc2C1`, the IC50 in test [1] was 51.4 µM; in test [2] it was greater than 50 µg/mL; in test [3], greater than 50 µg/mL; in test [4], greater than 50 µg/mL; in test [5], greater than 50 µg/mL.
In the case of `O=S(=O)(c1ccc(-n2cc(COc3ccccc3)nn2)cc1)N1CCc2ccccc2C1`, the IC50 in test [1] is greater than 50 µg/mL; in test [2], greater than 50 µg/mL; in test [3], 6.5 µM; in test [4], greater than 50 µg/mL; in test [5], greater than 50 µg/mL.
With `O=S(=O)(c1ccc(-n2cc(COc3ccc4ccccc4c3)nn2)cc1)N1CCc2ccccc2C1`, the IC50 is greater than 50 µg/mL in test [1]; greater than 50 µg/mL in test [2]; 60.5 µM in test [3]; greater than 50 µg/mL in test [4]; greater than 50 µg/mL in test [5].
`Cc1ccccc1OCc1cn(-c2ccc(S(=O)(=O)N3CCc4ccccc4C3)cc2)nn1`: the IC50 was greater than 50 µg/mL in test [1]; greater than 50 µg/mL in test [2]; greater than 50 µg/mL in test [3]; 66.3 µM in test [4]; greater than 50 µg/mL in test [5].
Regarding `Cc1ccc(OCc2cn(-c3ccc(S(=O)(=O)N4CCc5ccccc5C4)cc3)nn2)cc1`, the IC50 in test [1], in test [2], in test [3], in test [4] and in test [5] was greater than 50 µg/mL each time.
Take `CC(=O)c1ccccc1OCc1cn(-c2ccc(S(=O)(=O)N3CCc4ccccc4C3)cc2)nn1`: the half-maximal inhibitory concentration (IC50) in test [1] is 30.2 µM; in test [2], greater than 50 µg/mL; in test [3], 19.1 µM; in test [4], 14.9 µM; in test [5], 21.9 µM.
In the case of `COC(=O)c1ccccc1OCc1cn(-c2ccc(S(=O)(=O)N3CCc4ccccc4C3)cc2)nn1`, the half-maximal inhibitory concentration (IC50) stood at 0.63 µM in test [1]; 4.98 µM in test [2]; 12.4 µM in test [3]; 0.57 µM in test [4]; 18.6 µM in test [5].
On the same counts, the results for `O=Cc1ccc(OCc2cn(-c3ccc(S(=O)(=O)N4CCc5ccccc5C4)cc3)nn2)cc1` are greater than 50 µg/mL, greater than 50 µg/mL, 5.27 µM, 59.1 µM and greater than 50 µg/mL.
With `O=c1cc(OCc2cn(-c3ccc(S(=O)(=O)N4CCc5ccccc5C4)cc3)nn2)c2ccccc2o1`, the IC50 in test [1] was 24.8 µM; in test [2] it was 28.6 µM; in test [3] it was greater than 50 µg/mL; in test [4] it was 25.3 µM; in test [5], 80.8 µM.
As to `COc1cc2c(cc1OC)CN(S(=O)(=O)c1ccc(-n3cc(CO)nn3)cc1)CC2`, the IC50 is 72 µM in test [1]; greater than 50 µg/mL in test [2]; 31.8 µM in test [3]; 41 µM in test [4]; greater than 50 µg/mL in test [5].
With `COc1cc2c(cc1OC)CN(S(=O)(=O)c1ccc(-n3cc(COc4ccccc4)nn3)cc1)CC2`, the IC50 was greater than 50 µg/mL in test [1]; greater than 50 µg/mL in test [2]; 2.57 µM in test [3]; greater than 50 µg/mL in test [4]; greater than 50 µg/mL in test [5].
Regarding `COc1cc2c(cc1OC)CN(S(=O)(=O)c1ccc(-n3cc(COc4ccc5ccccc5c4)nn3)cc1)CC2`, the half-maximal inhibitory concentration (IC50) in test [1] was greater than 50 µg/mL; in test [2], greater than 50 µg/mL; in test [3], 1.26 µM; in test [4], greater than 50 µg/mL; in test [5], 36.4 µM.
Turning to `COc1cc2c(cc1OC)CN(S(=O)(=O)c1ccc(-n3cc(COc4ccccc4C)nn3)cc1)CC2`, the half-maximal inhibitory concentration (IC50) in test [1] was 39.7 µM; in test [2], greater than 50 µg/mL; in test [3] it was 1.48 µM; in test [4], 27.2 µM; in test [5] it was greater than 50 µg/mL.
Consider `COc1cc2c(cc1OC)CN(S(=O)(=O)c1ccc(-n3cc(COc4ccc(C)cc4)nn3)cc1)CC2`, for which the “Ratio IC50” value stood at 1.4 in test [6] and 53.9 in test [7]. Moreover, the half-maximal inhibitory concentration (IC50) is greater than 50 µg/mL in test [1]; greater than 50 µg/mL in test [2]; 0.56 µM in test [3]; greater than 50 µg/mL in test [4]; greater than 50 µg/mL in test [5].
As for `COc1cc2c(cc1OC)CN(S(=O)(=O)c1ccc(-n3cc(COc4ccccc4C(C)=O)nn3)cc1)CC2`, the IC50 is greater than 50 µg/mL in test [1]; 37.2 µM in test [2]; greater than 50 µg/mL in test [3]; greater than 50 µg/mL in test [4]; greater than 50 µg/mL in test [5].
Take `COC(=O)c1ccccc1OCc1cn(-c2ccc(S(=O)(=O)N3CCc4cc(OC)c(OC)cc4C3)cc2)nn1`: the IC50 in test [1] was determined as 4.79 µM; in test [2], 2.82 µM; in test [3], 3.37 µM; in test [4] it was 8.43 µM; in test [5], 11.7 µM.
On the same counts, the results for `COc1cc2c(cc1OC)CN(S(=O)(=O)c1ccc(-n3cc(COc4ccc(C=O)cc4)nn3)cc1)CC2` are 31.1 µM, greater than 50 µg/mL, 12.5 µM, 31.8 µM and 34.1 µM.
On the same counts, the results for `COc1cc2c(cc1OC)CN(S(=O)(=O)c1ccc(-n3cc(COc4ccc([N+](=O)[O-])cc4)nn3)cc1)CC2` are greater than 50 µg/mL, greater than 50 µg/mL, greater than 50 µg/mL, greater than 50 µg/mL and greater than 50 µg/mL.
The matching figures for `COc1cc2c(cc1OC)CN(S(=O)(=O)c1ccc(-n3cc(COc4cc(C=O)ccc4OC)nn3)cc1)CC2`: 76.2 µM, greater than 50 µg/mL, 41.4 µM, 31.9 µM and 5.82 µM.
With `COc1cc2c(cc1OC)CN(S(=O)(=O)c1ccc(-n3cc(COc4ccc(C=O)cc4OC)nn3)cc1)CC2`, the IC50 in test [1] was 40 µM; in test [2], greater than 50 µg/mL; in test [3], greater than 50 µg/mL; in test [4] it was greater than 50 µg/mL; in test [5] it was 5.5 µM.
In the case of `COc1cccc2c1C(=O)c1c(O)c3c(c(O)c1C2=O)C[C@@](O)(C(=O)CO)C[C@@H]3O[C@H]1C[C@H](N)[C@H](O)[C@H](C)O1` [DOXORUBICIN], the IC50 in test [1] came to 0.83 µM.
In the case of `Cc1c2ccncc2c(C)c2c1[nH]c1ccccc12` [ELLIPTECINE], the 50% inhibitory concentration (IC50) in test [2] is 1.94 µM.
In turn, `COc1cc([C@@H]2c3cc4c(cc3[C@@H](O[C@@H]3O[C@@H]5CO[C@@H](C)O[C@H]5[C@H](O)[C@H]3O)[C@H]3COC(=O)[C@H]23)OCO4)cc(OC)c1O` [ETOPOSIDE] showed an IC50 in test [5] of 0.051 µM.

As a reminder, the IC50 is the midpoint of a concentration-inhibition curve.
